System in one data set: not listed separately
Description: Synergistic cytotoxicity against mouse L5178 cells expressing human ABCB1 assessed as combination index at ED50 using 7.5:1 test compound to doxorubicin ratio after 48 hrs by MTT-based checkerboard microplate method. The format is functional.
Conditions: not given
The procedure, abridged: (§1)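 Checkerboard microplate combinations of compound with doxorubicin at constant molar ratios. 5 × 10^4 cells/well in McCoy's 5A, 48 h at 37°C, 5% CO2. MTT added to 0.5 mg/mL final for 4 h, SDS/HCl overnight, OD read at 540 and 630 nm. Combination indices derived per ratio for 50%, 75% and 90% growth inhibition by median-effect analysis.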
Chain of ABCB1 (P-glycoprotein) (P08183 whole entry): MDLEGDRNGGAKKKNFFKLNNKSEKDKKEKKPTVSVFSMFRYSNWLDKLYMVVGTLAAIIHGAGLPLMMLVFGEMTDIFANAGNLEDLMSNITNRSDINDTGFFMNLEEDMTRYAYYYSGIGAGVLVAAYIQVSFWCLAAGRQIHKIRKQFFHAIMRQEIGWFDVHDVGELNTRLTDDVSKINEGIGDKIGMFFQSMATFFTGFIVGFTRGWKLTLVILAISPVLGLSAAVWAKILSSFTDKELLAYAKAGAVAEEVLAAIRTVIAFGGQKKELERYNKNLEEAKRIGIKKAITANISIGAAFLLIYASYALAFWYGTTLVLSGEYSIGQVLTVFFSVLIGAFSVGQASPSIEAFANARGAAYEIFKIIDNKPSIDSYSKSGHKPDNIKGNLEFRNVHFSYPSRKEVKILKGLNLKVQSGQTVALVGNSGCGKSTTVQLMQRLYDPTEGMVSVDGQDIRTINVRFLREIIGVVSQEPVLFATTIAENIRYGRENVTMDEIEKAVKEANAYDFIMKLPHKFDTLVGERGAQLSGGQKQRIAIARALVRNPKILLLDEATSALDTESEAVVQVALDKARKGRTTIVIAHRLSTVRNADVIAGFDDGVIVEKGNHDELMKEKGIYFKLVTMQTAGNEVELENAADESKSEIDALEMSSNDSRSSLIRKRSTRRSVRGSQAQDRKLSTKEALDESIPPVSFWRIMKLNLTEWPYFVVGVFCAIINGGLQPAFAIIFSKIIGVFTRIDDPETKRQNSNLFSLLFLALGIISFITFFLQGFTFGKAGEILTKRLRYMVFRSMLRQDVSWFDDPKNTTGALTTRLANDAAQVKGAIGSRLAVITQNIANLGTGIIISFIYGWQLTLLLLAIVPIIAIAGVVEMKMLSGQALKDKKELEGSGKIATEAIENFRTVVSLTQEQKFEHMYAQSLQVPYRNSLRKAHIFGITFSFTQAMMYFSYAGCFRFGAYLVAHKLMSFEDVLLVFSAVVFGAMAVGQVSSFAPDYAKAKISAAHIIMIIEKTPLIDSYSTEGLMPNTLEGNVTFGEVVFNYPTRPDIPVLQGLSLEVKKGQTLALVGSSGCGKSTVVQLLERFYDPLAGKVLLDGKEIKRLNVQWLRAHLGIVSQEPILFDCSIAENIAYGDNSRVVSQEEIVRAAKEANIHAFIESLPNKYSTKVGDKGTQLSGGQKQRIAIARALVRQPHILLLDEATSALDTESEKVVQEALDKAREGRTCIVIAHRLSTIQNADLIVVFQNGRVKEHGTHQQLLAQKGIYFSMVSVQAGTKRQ
`CC(C)(O)CC[C@H]1OC(C)(C)O[C@]1(C)[C@H]1CC=C2C3=C/C(=N/OC(C)(C)C)[C@@H]4C[C@H]5OC(C)(C)O[C@H]5C[C@]4(C)[C@H]3CC[C@@]21C`: the CI stood at 0.34.

System in the next data set: not listed separately
Description: Synergistic cytotoxicity against mouse L5178 cells expressing human ABCB1 assessed as combination index at ED90 using 3.75:1 test compound to doxorubicin ratio after 48 hrs by MTT-based checkerboard microplate method. The format is functional.
Conditions: not given
The procedure, abridged: as §1
As to `CC(C)(O)CC[C@H]1OC(C)(C)O[C@]1(C)[C@H]1CC=C2C3=C/C(=N/OC(C)(C)C)[C@@H]4C[C@H]5OC(C)(C)O[C@H]5C[C@]4(C)[C@H]3CC[C@@]21C`, the CI came to 0.23.

For another data set, the target named is ABCB1 (P-glycoprotein) (Homo sapiens, UniProt P08183). Kind of data set: Inhibition of human ABCB1 expressed in mouse L5178 cells assessed as increase in rhodamine-123 accumulation at 20 uM after 10 mins by flow cytometric analysis relative to control. Particulars: mouse L5178 cells expressing human ABCB1, probe rhodamine-123. The format is cell-based. An outline of the steps:
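Cells at 2 × 10^6/mL were preincubated 10 min with compound. Rhodamine 123 then added to 5.2 µM final, 20 min at 37 °C. Cells washed twice in PBS, resuspended and read by flow cytometry. Percent inhibition was scaled between MDR-cell accumulation (0%) and parental L5178 accumulation (100%). Controls: 100 nM tariquidar (positive) and 2% DMSO (negative).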
(In general: A flow cytometer gives signals particle by particle.)
A word on the inhibition: it is the drop in the measured response relative to a control, in per cent. `CC(C)(O)CC[C@H]1OC(C)(C)O[C@]1(C)[C@H]1CC=C2C3=C/C(=N/OC(C)(C)C)[C@@H]4C[C@H]5OC(C)(C)O[C@H]5C[C@]4(C)[C@H]3CC[C@@]21C`: the inhibition at 10 min, 20 µM is 78.8%.

System in the next data set: not listed separately
Description: Synergistic cytotoxicity against mouse L5178 cells assessed as combination index at ED75 using 300:1 test compound to doxorubicin ratio after 48 hrs by MTT-based checkerboard microplate method.
Conditions: not given
The format is functional. An outline of the steps:
as §1
As for `CC(C)(O)CC[C@H]1OC(C)(C)O[C@]1(C)[C@H]1CC=C2C3=C/C(=N/OC(C)(C)C)[C@@H]4C[C@H]5OC(C)(C)O[C@H]5C[C@]4(C)[C@H]3CC[C@@]21C`, the CI was 1.06.

System in another data set: not listed separately
Description: Synergistic cytotoxicity against mouse L5178 cells assessed as combination index at ED90 using 150:1 test compound to doxorubicin ratio after 48 hrs by MTT-based checkerboard microplate method. The format is functional.
Conditions: not given
An outline of the steps: as §1
As to `CC(C)(O)CC[C@H]1OC(C)(C)O[C@]1(C)[C@H]1CC=C2C3=C/C(=N/OC(C)(C)C)[C@@H]4C[C@H]5OC(C)(C)O[C@H]5C[C@]4(C)[C@H]3CC[C@@]21C`, the CI came to 0.79.

System in another data set: not listed separately
Description: Synergistic cytotoxicity against mouse L5178 cells expressing human ABCB1 assessed as combination index at ED75 using 7.5:1 test compound to doxorubicin ratio after 48 hrs by MTT-based checkerboard microplate method. The format is functional.
Conditions: not given
The procedure, abridged: as §1
On to `CC(C)(O)CC[C@H]1OC(C)(C)O[C@]1(C)[C@H]1CC=C2C3=C/C(=N/OC(C)(C)C)[C@@H]4C[C@H]5OC(C)(C)O[C@H]5C[C@]4(C)[C@H]3CC[C@@]21C`, for which the CI came out at 0.26.

System in the next data set: not listed separately
Description: Synergistic cytotoxicity against mouse L5178 cells assessed as combination index at ED50 using 600:1 test compound to doxorubicin ratio after 48 hrs by MTT-based checkerboard microplate method. The format is functional.
Conditions: not given
The procedure, abridged:
as §1
As to `CC(C)(O)CC[C@H]1OC(C)(C)O[C@]1(C)[C@H]1CC=C2C3=C/C(=N/OC(C)(C)C)[C@@H]4C[C@H]5OC(C)(C)O[C@H]5C[C@]4(C)[C@H]3CC[C@@]21C`, the CI was determined as 0.88.

For the next data set, the system named is MCF7. Description: Antiproliferative activity against human MCF7 cells after 72 hrs by MTT assay. The format is functional, cell-based. As to conditions: MCF7, 72 h. The procedure, abridged:
(§2)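 Cells grown in MEM with 10% FCS, 1% non-essential amino acids and 1% penicillin-streptomycin. Seeded at 5000 cells/well, exposed to 0.1–30.0 µM compound for 72 h. MTT (5 mg/ml solution) was then added for 4 h, formazan dissolved in DMSO, and absorbance read at 545 nm. Cisplatin served as positive control. IC50 came from sigmoidal dose–response fits (log inhibitor vs normalized response, variable slope).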
(Tetrazolium dyes change colour on reduction, which living cells bring about.)
Broadly, the IC50 is the concentration at which inhibition is half-maximal. A high value points to weaker potency in that assay. `CC(C)(O)CC[C@H]1OC(C)(C)O[C@]1(C)[C@H]1CC=C2C3=C/C(=N/OC(C)(C)C)[C@@H]4C[C@H]5OC(C)(C)O[C@H]5C[C@]4(C)[C@H]3CC[C@@]21C`: inhibition was half-maximal at 17.3 µM (IC50).

In the next data set the test system is MDA-MB-231. Description: Antiproliferative activity against human MDA-MB-231 cells after 72 hrs by MTT assay. The format is functional, cell-based. Particulars: MDA-MB-231, 72 h. The procedure, abridged:
as §2
The compound `CC(C)(O)CC[C@H]1OC(C)(C)O[C@]1(C)[C@H]1CC=C2C3=C/C(=N/OC(C)(C)C)[C@@H]4C[C@H]5OC(C)(C)O[C@H]5C[C@]4(C)[C@H]3CC[C@@]21C` gave an IC50 of 15.7 µM. This lies in the double-digit micromolar range.

System in a further data set: not listed separately
Description: Synergistic cytotoxicity against mouse L5178 cells expressing human ABCB1 assessed as combination index at ED50 using 15:1 test compound to doxorubicin ratio after 48 hrs by MTT-based checkerboard microplate method. The format is functional.
Conditions: not given
An outline of the steps:
as §1
On to `CC(C)(O)CC[C@H]1OC(C)(C)O[C@]1(C)[C@H]1CC=C2C3=C/C(=N/OC(C)(C)C)[C@@H]4C[C@H]5OC(C)(C)O[C@H]5C[C@]4(C)[C@H]3CC[C@@]21C`, for which the CI stood at 0.5.

System in another data set: not listed separately
Description: Synergistic cytotoxicity against mouse L5178 cells expressing human ABCB1 assessed as combination index at ED90 using 60:1 test compound to doxorubicin ratio after 48 hrs by MTT-based checkerboard microplate method. The format is functional.
Conditions: not given
The procedure, abridged:
as §1
As for `CC(C)(O)CC[C@H]1OC(C)(C)O[C@]1(C)[C@H]1CC=C2C3=C/C(=N/OC(C)(C)C)[C@@H]4C[C@H]5OC(C)(C)O[C@H]5C[C@]4(C)[C@H]3CC[C@@]21C`, the CI is given as 0.53.

System in the next data set: not listed separately
Kind of data set: Synergistic cytotoxicity against mouse L5178 cells expressing human ABCB1 assessed as combination index at ED50 using 30:1 test compound to doxorubicin ratio after 48 hrs by MTT-based checkerboard microplate method. The format is functional.
Conditions: not given
The procedure, abridged: as §1
With `CC(C)(O)CC[C@H]1OC(C)(C)O[C@]1(C)[C@H]1CC=C2C3=C/C(=N/OC(C)(C)C)[C@@H]4C[C@H]5OC(C)(C)O[C@H]5C[C@]4(C)[C@H]3CC[C@@]21C`, the CI was 0.34.

System in another data set: not listed separately
Description: Synergistic cytotoxicity against mouse L5178 cells assessed as combination index at ED90 using 75:1 test compound to doxorubicin ratio after 48 hrs by MTT-based checkerboard microplate method. The format is functional.
Conditions: not given
The procedure, abridged: as §1
On to `CC(C)(O)CC[C@H]1OC(C)(C)O[C@]1(C)[C@H]1CC=C2C3=C/C(=N/OC(C)(C)C)[C@@H]4C[C@H]5OC(C)(C)O[C@H]5C[C@]4(C)[C@H]3CC[C@@]21C`, for which the CI was found to be 0.55.

System in another data set: not listed separately
Description: Synergistic cytotoxicity against mouse L5178 cells assessed as combination index at ED75 using 600:1 test compound to doxorubicin ratio after 48 hrs by MTT-based checkerboard microplate method. The format is functional.
Conditions: not given
An outline of the steps:
as §1
As to `CC(C)(O)CC[C@H]1OC(C)(C)O[C@]1(C)[C@H]1CC=C2C3=C/C(=N/OC(C)(C)C)[C@@H]4C[C@H]5OC(C)(C)O[C@H]5C[C@]4(C)[C@H]3CC[C@@]21C`, the CI is 0.91.
